Measured values as given in article PMC9050161 (RSC Advances, 2020).

How the values were obtained:
CYP1A2 = molecular target: T1, CYP1A2 (Homo sapiens, UniProt P05177); assay: Inhibition of CYP1A2; assay type: biochemical
T1 sequence (P05177 1-516): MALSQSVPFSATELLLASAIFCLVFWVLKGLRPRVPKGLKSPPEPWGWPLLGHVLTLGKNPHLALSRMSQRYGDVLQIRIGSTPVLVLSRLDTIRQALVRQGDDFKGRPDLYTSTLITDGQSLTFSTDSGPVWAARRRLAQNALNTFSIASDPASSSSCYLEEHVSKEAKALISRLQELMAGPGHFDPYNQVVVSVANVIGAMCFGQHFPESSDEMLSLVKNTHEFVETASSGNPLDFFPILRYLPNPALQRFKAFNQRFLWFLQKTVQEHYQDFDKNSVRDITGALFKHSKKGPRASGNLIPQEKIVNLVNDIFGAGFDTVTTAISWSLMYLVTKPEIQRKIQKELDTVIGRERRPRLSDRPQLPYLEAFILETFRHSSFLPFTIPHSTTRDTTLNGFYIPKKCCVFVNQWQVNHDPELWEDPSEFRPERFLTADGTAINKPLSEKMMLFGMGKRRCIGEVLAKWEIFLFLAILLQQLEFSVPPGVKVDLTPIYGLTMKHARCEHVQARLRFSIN
Summary of the method: (§1)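 Recombinant human CYPs at 0.05 mg mL−1 protein, each with its probe substrate near Km: ethoxyresorufin 1 μM (CYP1A1), phenacetin 100 μM (CYP1A2), nifedipine 40 μM (CYP3A4, 3A5). Incubated at 37 °C without (control) or with test compound at 1, 10 and 100 μM. Supernatant analysed by UHPLC-TQD-MS; activity relative to control; triplicate.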

UGT1A7 = molecular target: T2, UGT1A7 (Homo sapiens, UniProt Q9HAW7); assay: Inhibition of UGT1A7; assay type: biochemical
T2 sequence (Q9HAW7 26-530): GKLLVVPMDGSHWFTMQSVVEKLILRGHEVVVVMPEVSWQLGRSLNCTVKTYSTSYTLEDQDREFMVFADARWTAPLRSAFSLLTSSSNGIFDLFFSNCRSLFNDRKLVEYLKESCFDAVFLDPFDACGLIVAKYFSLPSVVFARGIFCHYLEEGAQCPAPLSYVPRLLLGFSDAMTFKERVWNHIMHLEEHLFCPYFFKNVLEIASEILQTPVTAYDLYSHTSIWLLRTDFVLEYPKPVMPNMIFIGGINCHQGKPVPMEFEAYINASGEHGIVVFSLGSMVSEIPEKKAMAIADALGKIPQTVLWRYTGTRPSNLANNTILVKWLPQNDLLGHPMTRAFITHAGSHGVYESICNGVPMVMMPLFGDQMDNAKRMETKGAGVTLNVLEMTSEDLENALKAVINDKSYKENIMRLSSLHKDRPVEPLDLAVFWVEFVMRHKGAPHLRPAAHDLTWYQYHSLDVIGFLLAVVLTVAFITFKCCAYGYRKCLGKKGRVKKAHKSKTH
Summary of the method: (§2)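 Recombinant human UGTs screened with probe substrates: β-estradiol for UGT1A1, propofol for 1A9, and 4-methylumbelliferone for 1A3, 1A6, 1A7, 1A8, 1A10, 2B4, 2B7, 2B10, 2B15 and 2B17. Incubated at 37 °C without (control) or with test compound at 1, 10 or 100 μM. Glucuronide formation measured relative to control; triplicate.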

UGT2B7 = molecular target: T3, UGT2B7 (Homo sapiens, UniProt P16662); assay: Inhibition of UGT2B7; assay type: biochemical
T3 sequence (P16662 24-529): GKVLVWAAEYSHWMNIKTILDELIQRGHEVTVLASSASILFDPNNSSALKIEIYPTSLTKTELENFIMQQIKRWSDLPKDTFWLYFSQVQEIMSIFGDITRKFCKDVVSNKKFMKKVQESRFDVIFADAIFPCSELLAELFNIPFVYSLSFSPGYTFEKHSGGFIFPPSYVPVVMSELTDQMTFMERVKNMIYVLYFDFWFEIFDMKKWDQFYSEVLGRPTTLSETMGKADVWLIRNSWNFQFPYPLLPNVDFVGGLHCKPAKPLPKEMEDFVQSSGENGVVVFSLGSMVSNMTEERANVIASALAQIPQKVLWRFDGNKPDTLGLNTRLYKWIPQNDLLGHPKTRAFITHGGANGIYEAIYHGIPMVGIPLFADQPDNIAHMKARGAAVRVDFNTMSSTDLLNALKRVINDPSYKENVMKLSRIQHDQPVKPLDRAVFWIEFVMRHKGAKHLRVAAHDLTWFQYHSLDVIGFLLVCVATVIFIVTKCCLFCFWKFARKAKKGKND
Summary of the method: as §2

CYP2A6 = CYP2A6 (Homo sapiens, UniProt P11509); assay: Inhibition of CYP2A6; assay type: biochemical; settings: PI-103 1, 10 and 100 μM
Sequence of CYP2A6 (P11509 whole entry): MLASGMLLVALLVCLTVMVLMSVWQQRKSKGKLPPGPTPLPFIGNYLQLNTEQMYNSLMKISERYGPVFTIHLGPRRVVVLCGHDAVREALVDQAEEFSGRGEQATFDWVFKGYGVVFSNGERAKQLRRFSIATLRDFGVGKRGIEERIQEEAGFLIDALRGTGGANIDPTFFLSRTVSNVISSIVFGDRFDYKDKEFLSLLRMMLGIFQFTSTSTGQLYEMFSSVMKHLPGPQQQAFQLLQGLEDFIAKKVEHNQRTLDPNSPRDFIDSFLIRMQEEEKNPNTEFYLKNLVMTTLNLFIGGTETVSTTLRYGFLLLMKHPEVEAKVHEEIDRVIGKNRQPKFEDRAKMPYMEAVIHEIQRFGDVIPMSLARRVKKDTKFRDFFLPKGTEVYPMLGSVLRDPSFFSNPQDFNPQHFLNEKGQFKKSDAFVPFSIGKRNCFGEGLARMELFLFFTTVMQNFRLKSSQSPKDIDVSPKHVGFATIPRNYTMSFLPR
Summary of the method: (§3)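 Recombinant human CYPs at 0.1 mg mL−1 protein, each with its probe substrate near Km: coumarin 100 μM (2A6), bupropion 100 μM (2B6), paclitaxel 60 μM (2C8), tolbutamide 200 μM (2C9), mephenytoin 100 μM (2C19), chlorzoxazone 200 μM (2E1). Incubated at 37 °C with or without test compound at 1, 10 or 100 μM. UHPLC-TQD-MS read-out; triplicate.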

CYP2C19 = CYP2C19 (Homo sapiens, UniProt P33261); assay: Inhibition of CYP2C19; assay type: biochemical
Sequence of CYP2C19 (P33261 whole entry): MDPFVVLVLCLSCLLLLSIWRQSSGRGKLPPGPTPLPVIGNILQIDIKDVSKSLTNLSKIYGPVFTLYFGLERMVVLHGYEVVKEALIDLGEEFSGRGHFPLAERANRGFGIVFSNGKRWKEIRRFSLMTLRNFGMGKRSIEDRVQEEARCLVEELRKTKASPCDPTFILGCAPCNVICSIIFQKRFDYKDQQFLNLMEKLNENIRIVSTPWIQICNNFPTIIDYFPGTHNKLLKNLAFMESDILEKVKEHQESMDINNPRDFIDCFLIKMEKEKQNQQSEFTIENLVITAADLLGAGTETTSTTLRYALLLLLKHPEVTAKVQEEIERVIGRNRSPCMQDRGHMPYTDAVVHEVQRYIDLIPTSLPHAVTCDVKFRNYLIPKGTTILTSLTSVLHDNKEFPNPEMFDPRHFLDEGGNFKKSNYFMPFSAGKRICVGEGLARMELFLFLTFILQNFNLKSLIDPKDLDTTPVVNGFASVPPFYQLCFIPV
Summary of the method: as §3

HeLa cells = assay: Toxicity of PI-103 in HeLa cells; assay type: cell-based, human; settings: within the experimental concentrations (maximal 5 μM)
UGT1A8 = UGT1A8 (Homo sapiens, UniProt Q9HAW9); assay: Inhibition of UGT1A8; assay type: biochemical; settings: PI-103 1, 10 and 100 μM
Sequence of UGT1A8 (Q9HAW9 26-530): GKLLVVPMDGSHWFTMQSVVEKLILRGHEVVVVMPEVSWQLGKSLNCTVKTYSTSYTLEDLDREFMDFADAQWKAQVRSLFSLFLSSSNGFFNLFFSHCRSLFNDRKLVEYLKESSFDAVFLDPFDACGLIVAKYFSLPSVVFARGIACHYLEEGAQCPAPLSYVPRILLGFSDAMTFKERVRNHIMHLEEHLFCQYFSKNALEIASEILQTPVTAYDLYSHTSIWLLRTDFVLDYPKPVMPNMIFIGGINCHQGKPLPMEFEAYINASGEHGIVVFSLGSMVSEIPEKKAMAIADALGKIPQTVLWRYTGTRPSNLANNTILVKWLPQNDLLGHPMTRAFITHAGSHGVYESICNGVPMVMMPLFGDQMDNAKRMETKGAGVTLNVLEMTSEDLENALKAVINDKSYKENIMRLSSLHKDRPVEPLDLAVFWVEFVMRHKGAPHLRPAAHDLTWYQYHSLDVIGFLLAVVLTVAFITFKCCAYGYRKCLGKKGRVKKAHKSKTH
Summary of the method: as §2

CYP2E1 = CYP2E1 (Homo sapiens, UniProt P05181); assay: Inhibition of CYP2E1; assay type: biochemical
Sequence of CYP2E1 (P05181 whole entry): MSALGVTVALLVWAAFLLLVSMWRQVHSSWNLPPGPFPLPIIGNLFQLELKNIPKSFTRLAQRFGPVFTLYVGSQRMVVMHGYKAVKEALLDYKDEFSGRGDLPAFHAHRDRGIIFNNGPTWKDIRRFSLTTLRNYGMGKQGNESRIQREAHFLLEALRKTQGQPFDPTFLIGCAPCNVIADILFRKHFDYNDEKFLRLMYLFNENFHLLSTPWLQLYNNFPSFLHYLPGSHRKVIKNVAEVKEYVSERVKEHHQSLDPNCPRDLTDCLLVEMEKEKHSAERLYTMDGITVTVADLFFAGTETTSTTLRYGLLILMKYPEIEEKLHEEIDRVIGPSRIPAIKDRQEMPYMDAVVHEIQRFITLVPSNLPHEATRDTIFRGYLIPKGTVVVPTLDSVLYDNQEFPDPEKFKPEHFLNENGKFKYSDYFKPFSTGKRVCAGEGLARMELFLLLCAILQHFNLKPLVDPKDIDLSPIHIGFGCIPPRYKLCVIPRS
Summary of the method: as §3

BCRP = BCRP (Homo sapiens, UniProt Q9UNQ0); assay: M2 excretion in HeLa1A9 cells after shRNA knock-down of BCRP; assay type: cell-based
Sequence of BCRP (Q9UNQ0 whole entry): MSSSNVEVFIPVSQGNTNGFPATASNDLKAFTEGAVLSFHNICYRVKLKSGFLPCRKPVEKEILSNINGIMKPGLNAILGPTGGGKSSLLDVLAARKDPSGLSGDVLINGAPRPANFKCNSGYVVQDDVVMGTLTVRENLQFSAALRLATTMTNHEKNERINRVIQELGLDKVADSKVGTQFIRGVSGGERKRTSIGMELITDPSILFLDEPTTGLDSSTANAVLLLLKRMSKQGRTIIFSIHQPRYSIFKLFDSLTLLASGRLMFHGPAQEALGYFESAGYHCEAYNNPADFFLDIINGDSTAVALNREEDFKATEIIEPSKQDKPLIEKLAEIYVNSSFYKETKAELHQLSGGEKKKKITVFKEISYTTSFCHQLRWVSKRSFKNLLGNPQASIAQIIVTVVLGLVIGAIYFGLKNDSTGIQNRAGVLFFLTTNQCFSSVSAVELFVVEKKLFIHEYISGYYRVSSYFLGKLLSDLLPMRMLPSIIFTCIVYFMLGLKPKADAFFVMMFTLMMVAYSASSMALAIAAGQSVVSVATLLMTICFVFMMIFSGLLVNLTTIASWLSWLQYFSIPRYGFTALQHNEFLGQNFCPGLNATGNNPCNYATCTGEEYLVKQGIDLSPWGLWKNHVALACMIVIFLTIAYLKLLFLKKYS
Summary of the method: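 shRNA plasmid against BCRP, MRP1, MRP3 or MRP4 transfected into UGT1A9-expressing HeLa cells, then exposed to 5 μM test compound in HBSS. Medium sampled at 30–120 min with replacement; cells collected at 120 min. UHPLC gave extracellular and intracellular glucuronide, excretion rate, efflux clearance (excretion rate/intracellular concentration) and fraction metabolized (fmet), each compared with control. Triplicate.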

UGT2B4 = UGT2B4 (Homo sapiens, UniProt P06133); assay: Inhibition of UGT2B4; assay type: biochemical; settings: PI-103 1, 10 and 100 μM
Sequence of UGT2B4 (P06133 24-528): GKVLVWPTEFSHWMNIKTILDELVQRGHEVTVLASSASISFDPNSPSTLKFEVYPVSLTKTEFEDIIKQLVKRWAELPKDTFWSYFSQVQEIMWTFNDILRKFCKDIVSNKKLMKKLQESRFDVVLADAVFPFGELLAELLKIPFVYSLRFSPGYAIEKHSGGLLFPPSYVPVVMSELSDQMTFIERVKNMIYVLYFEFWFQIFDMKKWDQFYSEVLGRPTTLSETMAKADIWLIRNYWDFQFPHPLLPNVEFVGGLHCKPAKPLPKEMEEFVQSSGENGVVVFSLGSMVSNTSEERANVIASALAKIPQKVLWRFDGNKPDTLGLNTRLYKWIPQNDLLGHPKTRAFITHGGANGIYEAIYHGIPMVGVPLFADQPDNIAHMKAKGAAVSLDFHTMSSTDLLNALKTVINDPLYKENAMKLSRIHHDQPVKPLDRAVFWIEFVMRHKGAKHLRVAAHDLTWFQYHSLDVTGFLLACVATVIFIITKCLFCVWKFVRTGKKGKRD
Summary of the method: as §2

CYP3A4 = CYP3A4 (Homo sapiens, UniProt P08684); assay: Inhibition of CYP3A4; assay type: biochemical; settings: PI-103 1, 10 and 100 μM
Sequence of CYP3A4 (P08684 whole entry): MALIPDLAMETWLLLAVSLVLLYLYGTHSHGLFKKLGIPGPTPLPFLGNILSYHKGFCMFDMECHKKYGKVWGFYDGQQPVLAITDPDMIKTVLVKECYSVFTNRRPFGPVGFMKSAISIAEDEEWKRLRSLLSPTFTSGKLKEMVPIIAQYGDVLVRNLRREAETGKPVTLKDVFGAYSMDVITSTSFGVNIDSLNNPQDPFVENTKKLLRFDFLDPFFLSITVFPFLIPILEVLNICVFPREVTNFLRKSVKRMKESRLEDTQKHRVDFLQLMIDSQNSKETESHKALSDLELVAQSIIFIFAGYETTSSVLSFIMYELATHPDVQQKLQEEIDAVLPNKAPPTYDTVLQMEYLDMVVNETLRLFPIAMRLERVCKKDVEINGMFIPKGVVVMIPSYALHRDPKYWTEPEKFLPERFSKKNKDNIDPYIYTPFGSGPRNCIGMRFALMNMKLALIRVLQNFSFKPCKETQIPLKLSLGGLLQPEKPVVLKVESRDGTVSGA
Summary of the method: as §1

Oc1cccc(-c2nc(N3CCOCC3)c3oc4ncccc4c3n2)c1 [PI-103]
IC50 (CYP1A2): 370 ± 40 nM
Ki (CYP1A2): 380 ± 30 nM
residual activity (CYP1A2; CYP1A2, 100 μM PI-103): 8.63 % of the negative control
Type of inhibition (CYP1A2; CYP1A2, phenacetin): Noncompetitive
IC50 (UGT1A7): 6250 ± 840 nM
Ki (UGT1A7): 5640 ± 600 nM
Type of inhibition (UGT1A7; UGT1A7, 4-MU): Noncompetitive
IC50 (UGT2B7): 1590 ± 210 nM
Ki (UGT2B7): 1350 ± 150 nM
Type of inhibition (UGT2B7; UGT2B7, 4-MU): Noncompetitive
inhibitory effect (CYP2A6): negligible or weak
IC50 (CYP2C19): 590 ± 60 nM
Ki (CYP2C19): 530 ± 30 nM
residual activity (CYP2C19; CYP2C19, 100 μM PI-103): 14.67 % of the negative control
Type of inhibition (CYP2C19; CYP2C19, mephenytoin): Noncompetitive
toxicity in HeLa cells (HeLa cells): no significant toxicities
inhibitory effect (UGT1A8): negligible
IC50 (CYP2E1): 330 ± 40 nM
Ki (CYP2E1): 250 ± 10 nM
residual activity (CYP2E1; CYP2E1, 100 μM PI-103): 13.69 % of the negative control
Type of inhibition (CYP2E1; CYP2E1, chlorzoxazone): Noncompetitive
reduction in fraction of metabolized (fmet) PI-103 (BCRP): 27.6%
inhibitory effect (UGT2B4): negligible
inhibitory effect (CYP3A4): negligible or weak
